The sample as a whole holds a higher share of hits than the screen did.
GASC1 inh – inhibitors of GASC-1 (KDM4C) histone demethylase, primary screen, biochemical, single concentration HTS; hit rate 0.15% among 96,000; AID 720574, 2013; inhibition, % at 12.5 µM; Lysine-specific demethylase 4C (Homo sapiens), Q9H3R0; GST-KDM4C 2-372, H3K9me3 peptide, LANCE TR-FRET;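 active = mean replicate inhibition above about 25%, with at least 55% of replicates also reaching it, limit read from the data, passing the limit was not always enough; inconclusive = only one of those two conditions met; inactive = neither condition met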
Target sequence (Q9H3R0 2-372 limits assumed): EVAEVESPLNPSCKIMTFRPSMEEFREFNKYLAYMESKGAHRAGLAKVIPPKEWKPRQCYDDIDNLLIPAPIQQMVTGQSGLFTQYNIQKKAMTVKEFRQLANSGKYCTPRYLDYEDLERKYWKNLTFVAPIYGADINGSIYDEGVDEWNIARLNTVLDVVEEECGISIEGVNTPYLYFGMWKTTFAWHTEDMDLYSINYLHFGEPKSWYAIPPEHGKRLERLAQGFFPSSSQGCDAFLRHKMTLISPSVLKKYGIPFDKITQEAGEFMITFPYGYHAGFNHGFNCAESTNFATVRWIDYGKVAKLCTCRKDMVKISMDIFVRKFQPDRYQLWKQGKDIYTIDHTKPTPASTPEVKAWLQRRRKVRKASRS
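System: N-terminal GST-fused human GASC-1 (KDM4C) fragment, residues 2-372 / Amount: 10 nM GST-KDM4C in enzyme reaction / Also added: H3K9me3 peptide with Fe(II)/2OG / Times: 30 min demethylation and 1 h detection at room temperature / Signal: LANCE TR-FRET / Read-out basis: Fall in 671/618 emission ratio as inhibition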
T cruzi growth-1 – T. cruzi intracellular proliferation inhibitors, primary screen, cell-based, beta-gal Tulahuen parasites, NIH3T3 host, luminescence; T. cruzi beta-gal in NIH3T3, GalScreen luminescence, 90 h; inhibition, % at 8.34 µM; hit rate 5.9% among 77,000;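 active = mean inhibition above about 93%, with at least 55% of replicates each passing it, limit read from the data, passing the limit was not always enough; inconclusive = only one of those two conditions holds; inactive = neither condition holds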
IDH1 R132H inh – inhibitors of IDH1 R132H reductase, primary screen, biochemical, plate reader, single point | Isocitrate dehydrogenase [NADP] cytoplasmic (Homo sapiens), O75874 | inhibition, % at 10 µM | diaphorase/resazurin fluorescence, 60 min | hit rate 0.18% among 70,000; in the data active = inhibition above about 34%; inconclusive = no clear call, values can overlap the other calls; inactive = below about 11%;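 also: 0% = DMSO and 100% = no enzyme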
Target sequence (O75874 whole entry R132H): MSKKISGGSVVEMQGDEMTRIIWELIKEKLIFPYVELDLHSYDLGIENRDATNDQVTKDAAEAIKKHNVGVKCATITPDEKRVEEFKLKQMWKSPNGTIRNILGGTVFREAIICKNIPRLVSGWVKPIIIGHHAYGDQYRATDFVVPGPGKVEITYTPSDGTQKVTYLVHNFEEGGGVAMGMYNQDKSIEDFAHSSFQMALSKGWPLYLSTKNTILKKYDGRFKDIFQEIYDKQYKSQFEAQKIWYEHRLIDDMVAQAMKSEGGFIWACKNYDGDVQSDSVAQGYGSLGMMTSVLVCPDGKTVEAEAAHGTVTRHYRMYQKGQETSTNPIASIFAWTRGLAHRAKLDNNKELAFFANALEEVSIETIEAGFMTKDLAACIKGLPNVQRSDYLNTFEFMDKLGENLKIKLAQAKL
T cruzi growth-2 – T. cruzi intracellular proliferation inhibitors, confirmation, cell-based, NIH3T3 host, beta-gal parasite, luminescence, cherry-pick; shares compounds with T cruzi growth-1; T. cruzi beta-gal in NIH3T3, GalScreen luminescence, 90 h; inhibition, % at 8.35 µM; hit rate 72% among 5,600; AID 651739, 2012;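 active = mean replicate inhibition above about 95% and at least 55% of replicates individually reaching it, limit read from the data; inconclusive = only one of the two criteria is met; inactive = neither criterion is met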
T cruzi growth-3 – inhibitors of intracellular T. cruzi replication, confirmation, NIH3T3 host cells, beta-gal parasites, cherry-pick, set 2; T. cruzi beta-gal in NIH3T3, GalScreen luminescence, 90 h; inhibition, % at 2.09 µM; hit rate 21% among 5,600; AID 651740, 2012; shares compounds with T cruzi growth-1;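 active = mean inhibition above about 95%, with at least 55% of replicates also reaching it, limit read from the data; inconclusive = meets just one of the two conditions; inactive = meets neither condition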;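 also: plate controls were neutral control median for no effect and positive control median for full effect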
3T3 cytotox – cytotoxicity in mouse NIH/3T3 fibroblasts, confirmation, cytotoxicity control for T. cruzi proliferation inhibitor project, cell-based, cherry-pick, single point; shares compounds with T cruzi growth-1; cytotoxicity (signal decrease), % at 8.35 µM; hit rate 14% among 5,600; AID 651742, 2012; NIH/3T3 viability, CellTiter-Glo ATP luminescence, 90 h;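 active = mean signal decrease across replicates above about 35% based on untreated-well scatter, with enough replicates individually passing, limit read from the data; inconclusive = no rule stated though some were filed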;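 also: 0% = median of neutral control wells and 100% = median of positive control wells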
3T3 cytotox 2 – NIH/3T3 fibroblast cytotoxicity, confirmation, cytotoxicity control, cell-based, cherry-pick, single point, set 2. shares compounds with T cruzi growth-1. NIH/3T3 viability, CellTiter-Glo ATP luminescence, 90 h. inhibition, % at 24.9 µM. hit rate 56% among 5,600;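 active = mean loss of cell viability signal at or above a set limit, and enough replicates individually reaching it; inconclusive = meets only the mean limit or only the replicate share; inactive = meets neither condition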;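 also: 0% = median of neutral control wells and 100% = median of positive control wells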
Numbers without * were called inactive; ? = inconclusive; / = not tested or not shown.

SMILES | GASC1 inh | T cruzi growth-1 | IDH1 R132H inh | T cruzi growth-2 | T cruzi growth-3 | 3T3 cytotox | 3T3 cytotox 2
Cc1ccc(NC(=O)CSc2nc3sc4c(c3c(=O)n2-c2ccccc2)CCC4)c(C)c1 | / | / | 3 | / | / | / | /
Cc1nn(C)c(C)c1CNC(=O)c1cc(-c2ccccc2Cl)nc2c(C)cccc12 | / | / | 0 | / | / | / | /
CCCOc1ccc(-c2nc(SCC(N)=O)n[nH]2)cc1 | / | / | 0 | / | / | / | /
O=C(NCC[C@H]1CC[C@H](NC(=O)c2ccncc2)[C@H](CO)O1)Nc1ccc(Cl)cc1 | -1 | -36 | 0 | / | / | / | /
COc1ccc(CN(C)C[C@H]2OCCCC[C@@H](C)Oc3ccc(NC(=O)Nc4ccccc4)cc3C(=O)N([C@H](C)CO)C[C@@H]2C)cc1 | -2 | 31 | -1 | / | / | / | /
O=C(CSc1n[nH]c(-c2ccco2)n1)Nc1ccc(I)cc1 | / | / | 1 | / | / | / | /
C[C@H]1CCCCO[C@H](CN(C)S(=O)(=O)c2cccs2)[C@@H](C)CN([C@@H](C)CO)C(=O)c2cc(NC(=O)Nc3ccc(C(F)(F)F)cc3)ccc2O1 | -3 | 99* | / | 105* | 109* | -22 | -2
CCOC(=O)c1ccccc1NC(=O)CC1Sc2ccc(C(F)(F)F)cc2NC1=O (stereo not given) | / | / | 0 | / | / | / | /
C[C@@H]1CCCCO[C@@H](CN(C)C(=O)Nc2ccc(F)cc2)[C@H](C)CN([C@@H](C)CO)C(=O)c2cc(NC(=O)Nc3ccc(C(F)(F)F)cc3)ccc2O1 | 0 | 95* | / | 105* | 104* | -7 | -31
COc1ccc(OCc2nnc3n2N=C(c2ccc(OC)c(OC)c2)C(c2ccccc2)S3)cc1 (stereo not given) | / | / | 0 | / | / | / | /
Cc1nc(C)c(C(=O)C2C(=O)C(=O)N(CCCN3CCOCC3)C2c2ccncc2)s1 (stereo not given) | / | / | 0 | / | / | / | /
CCOC(=O)c1c(C)[nH]c2ccc3c(c12)CN1CCc2cc(OC)ccc2C1O3 (stereo not given) | / | / | -4 | / | / | / | /
OC[C@@H]1[C@@H](c2ccc(-c3ccccc3)cc2)[C@H]2CN(CCC(F)(F)F)CCCCN12 | 1 | 85 | / | / | / | / | /
COc1ccccc1C#Cc1ccc2c(c1)O[C@@H](CN(C)Cc1ccncc1)[C@@H](C)CN([C@H](C)CO)S2(=O)=O | -1 | 98* | -5 | 102* | 104* | -8 | -16
C[C@H]1CN([C@@H](C)CO)S(=O)(=O)c2ccc(-c3ccccc3)cc2O[C@H]1CN(C)Cc1cncnc1 | -1 | 57 | -7 | / | / | / | /
O=S(=O)(c1ccccc1F)N1C[C@H]2[C@@H](c3ccccc31)[C@@H](CO)N2Cc1ccc2c(c1)OCO2 | -8 | 99* | / | 103* | 100* | 25 | -15
COc1ccccc1C#Cc1ccc2c(c1)O[C@@H](CN(C)Cc1ccccc1)[C@H](C)CN([C@H](C)CO)S2(=O)=O | -1 | 118* | 0 | ? | 112* | 45* | 106*
C[C@H](CO)N1C[C@H](C)[C@H](CN(C)C(=O)Cc2ccncc2)Oc2cc(C#CC3CCCCC3)ccc2S1(=O)=O | -2 | 86 | ? | / | / | / | /
C[C@@H]1CN([C@H](C)CO)C(=O)c2cc(C3=CCCCC3)cnc2O[C@H]1CN(C)Cc1ccccc1 | 1 | -43 | 1 | / | / | / | /
OC[C@@H]1[C@H](c2ccc(C#Cc3ccccc3F)cc2)[C@H]2CN(Cc3cncnc3)CCCCN12 | 0 | 118* | / | 103* | 96* | 44* | 105*
Cc1ccccc1S(=O)(=O)N1CC[C@@H]2[C@H](CO)Nc3ccc(-c4ccccc4F)cc3[C@@H]21 | 1 | 110* | / | 97* | 77 | 8 | 106*
CCC(=O)N1CCCCN2[C@H](CO)[C@H](c3ccc(-c4cccc(C(=O)N(C)C)c4)cc3)[C@H]2C1 | 0 | 101* | / | 77 | 16 | -11 | 19
C[C@@H]1CN([C@H](C)CO)S(=O)(=O)c2ccc(-c3cccc(F)c3)cc2O[C@H]1CN(C)C(=O)Nc1cc(F)ccc1F | -2 | 115* | 4 | 96* | 78 | 64* | 81*
c1ccc(-c2nnc(SCc3nc4ccccc4s3)n2-c2ccccc2)cc1 | / | / | 0 | / | / | / | /
COc1cc(O)c(C(=O)CCc2ccc(OC)c(OC)c2)c(OC)c1 | / | / | 0 | / | / | / | /
SMILES | GASC1 inh | T cruzi growth-1 | IDH1 R132H inh | T cruzi growth-2 | T cruzi growth-3 | 3T3 cytotox | 3T3 cytotox 2
O=C(NC1CCC1)[C@H]1[C@H](CO)[C@H]2Cn3c(ccc(/C=C/c4ccccc4)c3=O)[C@H]2N1Cc1ccncc1 | -1 | 45 | / | / | / | / | /
C[C@@H]1CCCCO[C@@H](CN(C)Cc2ccccc2)[C@H](C)CN([C@@H](C)CO)C(=O)c2cc(NC(=O)Nc3ccc(F)cc3)ccc2O1 | 1 | ? | -1 | 103* | 44 | 10 | 105*
CSc1ccccc1NC(=O)Cn1ccc([N+](=O)[O-])n1 | / | / | 0 | / | / | / | /
C[C@@H]1CN([C@H](C)CO)C(=O)Cc2cc(N(C)C)ccc2O[C@@H]1CN(C)Cc1ccc2c(c1)OCO2 | 1 | -17 | -1 | / | / | / | /
CCCC#Cc1ccc([C@H]2[C@@H](C#N)N(C(=O)C3CCC3)[C@H]2CO)cc1 | 0 | 93 | / | / | / | / | /
COc1ccc(C(=O)CSc2nnc(-c3ccccc3)n2-c2ccccc2)cc1 | / | / | 0 | / | / | / | /
O=C(Nc1ccccc1F)N1CCCCN2[C@H](CO)[C@H](c3ccc(C#Cc4cccnc4)cc3)[C@@H]2C1 | 0 | 107* | / | 110* | 78 | 43* | ?
C[C@@H]1CN([C@H](C)CO)S(=O)(=O)c2ccc(-c3ccncc3)cc2O[C@@H]1CN(C)C(=O)Nc1ccc(F)cc1 | 0 | 108* | / | 97* | 77 | 11 | 39*
CCCCc1c(-c2ccc(O)cc2)[nH]c2nccnc12 | / | / | 2 | / | / | / | /
N#C[C@H]1[C@@H](c2ccc(C#Cc3ccccc3F)cc2)[C@H](CO)N1C(=O)C1CCC1 | -3 | 94 | / | / | / | / | /
C[C@@H]1CN([C@H](C)CO)C(=O)c2cc(NC(=O)Cc3cn(C)c4ccccc34)ccc2O[C@@H]1CN(C)Cc1ccc(C(=O)Nc2ccccc2N)cc1 | -2 | 57 | 0 | / | / | / | /
COC(=O)c1cc(OC)c(OC)cc1NC(=O)COc1ccc(Cl)cc1Br | / | / | 0 | / | / | / | /
Cc1ccc(S(=O)(=O)Nc2ccc3c(c2)C(=O)N([C@H](C)CO)C[C@H](C)[C@H](CN(C)CC2CCCCC2)OCCCC[C@H](C)O3)cc1 | 4 | ? | 0 | 100* | 94 | 8 | 102*
C[C@@H]1CN([C@H](C)CO)C(=O)c2cc(NC(=O)Cc3ccccc3)ccc2O[C@@H]1CN(C)Cc1ccc(Cl)c(Cl)c1 | 0 | 109* | 1 | 109* | 88 | 20 | 93*
C[C@H](CO)N1C[C@H](C)[C@H](CN(C)S(=O)(=O)c2ccc(Cl)cc2)Oc2c(NC(=O)CCCCCC(=O)Nc3ccccc3N)cccc2C1=O | -2 | 106* | / | 114* | 77 | 21 | 8
C[C@@H]1CN([C@H](C)CO)C(=O)c2cc(NC(=O)Nc3ccc(C(F)(F)F)cc3)ccc2O[C@@H](C)CCCCO[C@@H]1CN(C)S(=O)(=O)c1cccs1 | 0 | 79 | 0 | / | / | / | /
CCn1c(SCC(=O)Nc2ccccc2OC)nnc1-c1ccc(Br)cc1 | / | / | 0 | / | / | / | /
C[C@H](CO)N1C[C@H](C)[C@H](CN(C)C(=O)C2CCC2)Oc2cc(C3=CCCCC3)ccc2S1(=O)=O | -3 | 35 | / | / | / | / | /
C[C@H]1CN([C@@H](C)CO)S(=O)(=O)c2ccc(C#Cc3ccccc3)cc2O[C@H]1CN(C)C(=O)Nc1ccccc1 | 0 | 3 | 0 | / | / | / | /
